Most compounds without a hit are left out; they make up all but 2% or so of the library.
HSP90 refold inh: blocks HSP90-mediated luciferase refolding in reticulocyte lysate; Rabbit reticulocyte lysate, luciferase refolding luminescence, 3 h; 290,000 compounds, 0.91% hits; inhibition, % at 5.6 µM; AID 1789;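 active = inhibition above the screen-wide mean plus 3 SD, computed separately per campaign, cut at about 16% in these data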;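 note: 0% = DMSO wells and 100% = 60 µM geldanamycin wells; inhibitors lower the luminescence because luciferase stays unfolded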
TRAIL sens C8: caspase-8 TRAIL sensitization. NB7+C8 cells + TRAIL, ATPlite viability luminescence. inhibition (viability loss, TRAIL sensitization), % at 10 µM. 360,000 compounds, 1% hits;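 active = compounds causing at least 50% loss of cell viability in the single-dose screen, relative to plate controls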
FLuc stim CS: firefly luciferase counter-screen for stimulation assays. P08659. ATPlite luciferase biochemical, luminescence, 10 min; 0 = ATP-free wells, 1 = DMSO control. activation factor at 10 µM. 200,000 tested, under 10 active;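 active = luciferase activation factor, scaled between plate controls, of at least 2 with compound at 10 µM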
Target sequence (P08659 whole entry, looked up): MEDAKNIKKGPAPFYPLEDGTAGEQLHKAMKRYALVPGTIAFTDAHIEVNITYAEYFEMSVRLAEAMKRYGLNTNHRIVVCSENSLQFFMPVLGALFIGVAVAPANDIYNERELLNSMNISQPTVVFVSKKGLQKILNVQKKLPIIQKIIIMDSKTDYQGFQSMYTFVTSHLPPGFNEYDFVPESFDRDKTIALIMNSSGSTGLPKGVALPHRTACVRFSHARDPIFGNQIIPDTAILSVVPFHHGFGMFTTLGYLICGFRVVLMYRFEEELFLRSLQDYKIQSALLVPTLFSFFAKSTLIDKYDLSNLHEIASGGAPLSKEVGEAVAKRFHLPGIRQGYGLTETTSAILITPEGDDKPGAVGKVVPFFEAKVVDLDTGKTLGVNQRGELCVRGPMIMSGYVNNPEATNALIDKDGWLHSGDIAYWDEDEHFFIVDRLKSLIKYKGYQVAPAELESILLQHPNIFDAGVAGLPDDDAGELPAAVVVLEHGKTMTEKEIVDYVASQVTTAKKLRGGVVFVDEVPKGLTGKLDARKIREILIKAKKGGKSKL
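Material: luciferase plus luciferin reagent, cell-free. Medium: PBS buffer for ATP. Also added: ATP substrate, dispensed from a 10.24 µM working solution in PBS. Doses: test compounds dosed from 2 mM stocks in 100% DMSO. Incubation: 10 min post-reagent at room temperature. Technique: light output (luminescence). Read-out basis: luminescence gain marking luciferase activators.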
PPC-1+TRAIL kill: kills PPC-1 cancer cells in the presence of TRAIL. PPC-1 cells + TRAIL, ATPLite viability luminescence. cell killing (% activity), % at 4 µM or 5 µM. 220,000 compounds, 0.41% hits;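 active = cell killing above 50% in the first pass at 4 µM, then a duplicate retest at 5 µM averaging 50% or more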;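 note: plate controls were cells with TRAIL plus DMSO for no effect and medium-only wells lacking cells for full effect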
FLuc inh counter: Photinus pyralis luciferase inhibition counter-screen | ATPLite firefly luciferase biochemical luminescence, 10 min | inhibition, % at 10 µM | P08659 | 200,000 compounds, 1.5% hits;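 active = inhibition above about 50% when tested at 10 µM, limit read from the data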
* marks the source's active call; other numbers are inactive results.

For O=C1Nc2ccccc2-c2nnnn2C1N1CCC(Cc2ccccc2)CC1 (stereo not drawn) the results were TRAIL sens C8 -16.
Screening CC1(C)N=C(N)N=C(N)N1CCCCc1ccccc1 returned TRAIL sens C8 67*.
`Cc1ccc(C(=O)NCCn2c(N)c(C#N)c3nc4ccccc4nc32)cc1` gave HSP90 refold inh -1, TRAIL sens C8 -8, FLuc stim CS 1.1, PPC-1+TRAIL kill 73* and FLuc inh counter -8.
`Cc1ccc2c(c1)sc1nncn12` gave TRAIL sens C8 -1.
For Cc1cc(C(=O)N/N=C/c2ccc3c(c2)OCO3)c(C)o1 the results were HSP90 refold inh 2, TRAIL sens C8 32, FLuc stim CS 0.4, PPC-1+TRAIL kill 34 and FLuc inh counter 64*.
`NC(=O)c1c(NC(=O)c2cc3ccccc3o2)sc2c1CCC2` gave HSP90 refold inh 3, TRAIL sens C8 50*, FLuc stim CS 0.3, PPC-1+TRAIL kill 28 and FLuc inh counter 66*.
N/C(=N\OC(=O)c1cccc(C(F)(F)F)c1)c1cnccn1 was read as HSP90 refold inh -1 and TRAIL sens C8 -15.
For CCOC(=O)C(C(=O)OCC)C(=O)c1cccc2ccc3ccccc3c12 the results were TRAIL sens C8 -4.
`CCOC(=O)c1c(C)c(C(=O)Nc2ccc3c(c2)OCO3)c(C)n1C` gave HSP90 refold inh -2, TRAIL sens C8 4, FLuc stim CS 1, PPC-1+TRAIL kill 10 and FLuc inh counter 3.
Screening Cc1ccc(NCc2ccccc2F)cc1 returned HSP90 refold inh 7, TRAIL sens C8 -2, FLuc stim CS 1.1, PPC-1+TRAIL kill 6 and FLuc inh counter -5.
Screening Cc1cc(C)n(-c2nc(NC(C)(C)C)nc(NC(C)(C)C)n2)n1 returned HSP90 refold inh -1, TRAIL sens C8 -1, FLuc stim CS 1, PPC-1+TRAIL kill 13 and FLuc inh counter -3.
For CC(=C/c1ccccc1)/C=N/NC(=O)c1cnccn1 the results were HSP90 refold inh -1, TRAIL sens C8 45, FLuc stim CS 0.3, PPC-1+TRAIL kill 25 and FLuc inh counter 74*.
Screening Cc1ccc(SCc2cn3c(C)csc3n2)cc1 returned HSP90 refold inh 12, TRAIL sens C8 30, FLuc stim CS 0.4, PPC-1+TRAIL kill 40 and FLuc inh counter 64*.
For CC(C)(C)n1ncc2c(=O)n(CC(=O)NCc3ccc(F)cc3)cnc21 the results were HSP90 refold inh 16*, TRAIL sens C8 10, FLuc stim CS 0.6, PPC-1+TRAIL kill 23 and FLuc inh counter 36.
`CN(C)c1ccc(/C=N/NC(=O)c2ccco2)cc1` gave HSP90 refold inh 5, TRAIL sens C8 66*, FLuc stim CS 0.2, PPC-1+TRAIL kill 41 and FLuc inh counter 84*.
Screening COc1ccc(/C=C/C(=O)c2cc3c(cc2N)OCO3)cc1 returned HSP90 refold inh -2, TRAIL sens C8 23, FLuc stim CS 0.2, PPC-1+TRAIL kill 28 and FLuc inh counter 79*.
O=C(N/N=C/c1cc(Cl)ccc1O)c1ccccc1Br was read as HSP90 refold inh -1, TRAIL sens C8 53*, FLuc stim CS 1, PPC-1+TRAIL kill 20 and FLuc inh counter -2.
For CCc1ccc(-n2c(C)cc(/C=N/NC(=O)c3ccncc3)c2C)cc1 the results were HSP90 refold inh 1, TRAIL sens C8 2, FLuc stim CS 0.9, PPC-1+TRAIL kill 26 and FLuc inh counter 8.
Screening C(=N\Nc1ncnc2ccccc12)/c1ccccc1 returned HSP90 refold inh -1, TRAIL sens C8 25, FLuc stim CS 0.3, PPC-1+TRAIL kill 33 and FLuc inh counter 74*.
For Clc1ccc2nc(-c3ccc(Br)s3)cn2c1 the results were HSP90 refold inh 11, TRAIL sens C8 59*, FLuc stim CS 0.2, PPC-1+TRAIL kill 40 and FLuc inh counter 78*.
For COc1ccc(NC(=O)c2cc(-c3cc(Cl)ccc3OC)n[nH]2)c(C)c1 the results were TRAIL sens C8 26.
For Cc1nc(SCCC(=O)O)c2cc(-c3ccccc3)sc2n1 the results were HSP90 refold inh 1 and TRAIL sens C8 63*.
`O=[N+]([O-])c1ccc(-c2cn3ccccc3n2)cc1` gave TRAIL sens C8 28.
For CN(C)CCN(C(=O)c1ccco1)c1nc2cc3c(cc2s1)OCCO3 the results were HSP90 refold inh -4 and TRAIL sens C8 -3.
Screening Cc1ccc(OCC(O)CN2CCN(c3ccccc3)CC2)cc1 (stereo not drawn) returned HSP90 refold inh 1, TRAIL sens C8 5, FLuc stim CS 1, PPC-1+TRAIL kill 12 and FLuc inh counter -5.
For CC(C)c1ccc(NC(=O)C2(C)Cc3c(-c4cccc(C(F)(F)F)c4)ccnc3O2)cc1 (stereo not drawn) the results were TRAIL sens C8 -7.
For Nc1ccccc1C(=O)NN=Cc1cccnc1 the results were TRAIL sens C8 60*.
For CCCCC(O)(c1ccc(CC)cc1)C(CN1CCOCC1)c1ccccc1 (stereo not drawn) the results were HSP90 refold inh 2 and TRAIL sens C8 7.
Screening COC(=O)c1c(C)[nH]c(C(=O)/C=C/c2ccccc2)c1C returned HSP90 refold inh 13, TRAIL sens C8 29, FLuc stim CS 0.4, PPC-1+TRAIL kill 36 and FLuc inh counter 58*.
Screening O=C(N/N=C/c1ccccn1)c1ccncc1 returned HSP90 refold inh 7 and TRAIL sens C8 -11.
For Nc1cc(=O)[nH]c(SCC(=O)NNC(=O)c2ccccc2)n1 the results were TRAIL sens C8 -11.
For COc1ccc(C(=O)Nc2ccc3c(c2)OCCO3)c(OC)c1 the results were TRAIL sens C8 46.
Screening Cc1ccc(/C=C/C(=O)c2ccc(C)cc2)cc1 returned HSP90 refold inh 1, TRAIL sens C8 1, FLuc stim CS 0.5, PPC-1+TRAIL kill 18 and FLuc inh counter 54*.
`Cc1ccc(NC(=S)c2ccc(N(C)C)cc2)cc1` gave HSP90 refold inh 8, TRAIL sens C8 39, FLuc stim CS 0.4, PPC-1+TRAIL kill 9 and FLuc inh counter 58*.
Cc1ccc(NC(=O)c2cc(S(=O)(=O)N3CCOCC3)cn2C)cc1Cl was read as HSP90 refold inh -2 and TRAIL sens C8 7.
CC1(C(=O)NCc2cccc(C(F)(F)F)c2)CCN1CCc1ccccc1 (stereo not drawn) was read as TRAIL sens C8 2.
For NS(=O)(=O)c1ccc(N=Nc2c(-c3ccccc3)[nH]n(-c3nc(-c4ccccc4)cs3)c2=O)cc1 the results were HSP90 refold inh 3, TRAIL sens C8 54*, FLuc stim CS 1.1, PPC-1+TRAIL kill 15 and FLuc inh counter -5.
Screening O=C(/C=C/c1ccco1)Nc1cccc(NC(=O)/C=C/c2ccco2)n1 returned HSP90 refold inh -3, TRAIL sens C8 19, FLuc stim CS 0.5, PPC-1+TRAIL kill 17 and FLuc inh counter 52*.
For CC(=O)Nc1ccc2nc(C3CC3)n(Cc3ccc(Cl)cc3)c(=O)c2c1 the results were HSP90 refold inh 1, TRAIL sens C8 -7, FLuc stim CS 1, PPC-1+TRAIL kill 12 and FLuc inh counter 0.
Screening CCc1c(C)sc(NC(=O)Cn2nc(C)c([N+](=O)[O-])c2C)c1C(N)=O returned HSP90 refold inh 1, TRAIL sens C8 -3, FLuc stim CS 1.1, PPC-1+TRAIL kill 9 and FLuc inh counter -10.
